# Screening results as filed in PubChem BioAssay.
# Furin inhibitor: human furin inhibitors, primary screen, biochemical, fluorescence intensity. P09958. purified furin, fluorogenic substrate cleavage. inhibition, % at 20 µM or 30 µM. AID 463115, 2010. actives 0.061% (n = 220,000); in the data active = inhibition above about 25%
# Target sequence (P09958 108-714 limits assumed): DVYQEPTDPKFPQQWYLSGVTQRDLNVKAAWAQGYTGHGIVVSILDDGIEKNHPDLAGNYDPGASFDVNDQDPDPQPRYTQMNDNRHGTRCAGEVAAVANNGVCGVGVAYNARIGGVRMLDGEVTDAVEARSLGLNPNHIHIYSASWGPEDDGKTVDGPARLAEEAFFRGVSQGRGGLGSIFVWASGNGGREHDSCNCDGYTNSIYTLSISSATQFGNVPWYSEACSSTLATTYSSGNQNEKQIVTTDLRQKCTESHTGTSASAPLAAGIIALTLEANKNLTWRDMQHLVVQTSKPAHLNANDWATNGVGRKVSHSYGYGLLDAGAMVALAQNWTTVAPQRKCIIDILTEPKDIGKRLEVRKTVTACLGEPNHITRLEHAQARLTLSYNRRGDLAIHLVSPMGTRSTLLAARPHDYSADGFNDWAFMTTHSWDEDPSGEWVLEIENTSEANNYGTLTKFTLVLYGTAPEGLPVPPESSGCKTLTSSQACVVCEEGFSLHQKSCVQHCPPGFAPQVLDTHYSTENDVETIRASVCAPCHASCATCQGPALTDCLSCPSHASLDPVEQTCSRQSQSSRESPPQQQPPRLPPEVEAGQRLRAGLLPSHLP
# Ins promoter up: insulin promoter activators in MIN6 cells, imaging, high-content screening, mouse beta cells; MIN6 insulin promoter-GFP reporter; hits give high values; z-score at 5 µM; actives 0.3% (n = 190,000); AID 1625, 2009;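 active = z-score above 3 at 5 µM with at least 500 cells counted in the well; inconclusive = wells under 500 cells, flagged as cytotoxic or low count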
# bCat nuc transl: modulators of beta-catenin nuclear translocation, primary screen, imaging, HeLa cells, immunofluorescence, high-content; nuclear translocation activity, % at 5 µM; actives 0.3% (n = 190,000); AID 1665, 2009;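 active = nuclear translocation activity above 50% at 5 µM, with a well cell count of 50 or more; inconclusive = wells under 50 cells across six images, flagged as toxic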;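 also: per-cell ratio of nuclear to cytoplasmic median beta-catenin stain intensity; plate controls were DMSO negative control for no effect and GSK-3 inhibitor IX positive control for full effect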
#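 Test system: HeLa cells, endogenous beta-catenin; Compound: single 5 µM dose plus 0.02–20 µM confirmation series; Times: compound exposure 24 h at 37°C; Signal: fluorescence imaging of beta-catenin antibody stain plus DAPI; Read-out: % activation, nuclear-to-cytoplasmic median beta-catenin signal ratio per cell.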
# HSV replic up: enhancers of HSV replication in host cells, fold increase, host cell viability; AID 1956, 2009; actives 0.005% (n = 220,000); HSV replication augmentation in cells; maximum fold increase; in the data active = maximum fold increase above about 1.5; inconclusive = no clear call, values can overlap the other calls; tested in PC3 cells
# Autophagy mod: autophagy modulators in MEF cells, primary screen, imaging, high-content, MEF GFP-LC3; MEF GFP-LC3 puncta imaging; test concentration mostly 10 µM; calls only at 10 µM (by protocol); actives 0.98% (n = 190,000); AID 463193, 2010;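 active = percentage of spot-positive cells more than 3 SD above its plate mean, without a fluorescence outlier flag or 80% toxicity; inconclusive = no clear call, values can overlap the other calls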;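 also: spot-positive cell cutoff set from DMSO-treated cells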
# MT stabilizer: microtubule stabilizers in HeLa cells, primary screen, imaging, high-content imaging; % tubulin-high responders, % at 10 µM; AID 2205, 2009; actives 0.83% (n = 200,000); HeLa tubulin immunostaining HCS, 24 h; share of cells brighter than vehicle mean+2SD;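 active = plate Z-score above 3 for both tubulin-high and condensed-nucleus cell shares, with cell loss under 80%, at 10 µM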;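 also: anti alpha tubulin signal scored within the nucleus-defined area of each cell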
# * marks the source's active call; other numbers are inactive results; i = inactive; ? = inconclusive; . = not tested or not shown; + = active, no number. Rows were chosen to be rich in hits. Some 1.9% of all compounds tested hit in one or more screens of this group.
SMILES,Furin inhibitor,Ins promoter up,bCat nuc transl,HSV replic up,Autophagy mod,MT stabilizer
CCOC(=O)N1CCN(C(=O)NC2CCCCC2)CC1,-16,3.7*,-1,i,i,3
COC(=O)c1c(NC(=O)CC2Nc3cc(C)c(C)cc3NC2=O)sc(C)c1C (centres undefined),-10,6.4*,21,i,i,4
CC1=CC2CC1C1C(=O)N(c3ccc(S(=O)(=O)Nc4nc(C)cc(C)n4)cc3)C(=O)C21 (centres undefined),-3,0.36,-1,i,i,1
CC(CNS(=O)(=O)c1ccccc1)(c1ccccc1)N1CCCCC1 (centres undefined),-17,0.08,0,i,.,.
C/C(=N\N(Cc1ccccc1)c1ccccc1)c1ccncc1,-13,-0.34,2,i,i,3
COc1ccc(CSc2nc3ccccc3c(=O)n2CCCN2CCOCC2)cc1F,-16,-0.52,0,i,i,4
CCN(Cc1cc2ccccc2[nH]c1=O)C(=O)C1CCCCC1,-5,0.5,1,i,i,2
COC(=O)c1ccc(Nc2cc(C)nc3ccc(C)cc23)cc1,14,-1.1,62*,i,.,.
CCN(CC(=O)NC(C)C)C(=O)[C@@H](NC(=O)c1ccco1)C(C)C,-34,-0.59,-2,.,i,2
CC(C)N=c1c([N+](=O)[O-])nn(C)n1O,-16,0.6,-1,i,i,4
CC(C)C[C@H]1COCCS(=O)(=O)N1Cc1cccc(F)c1,.,.,.,i,.,.
CCc1ccc(NC(=S)N(Cc2ccccc2)Cc2ccccn2)cc1,-24,-0.97,0,i,i,3
Cc1ccc(S(=O)(=O)Nc2ccccc2-c2ccccc2)cc1,1,-0.01,62*,i,+,36*
O=C(Nc1ccccc1N1CCOCC1)C1CCN(S(=O)(=O)c2ccc(Cl)cc2)CC1,-30,-1,0,i,.,.
CNC(=O)COC(=O)COc1ccc2c(C)cc(=O)oc2c1,-28,0.4,4,i,i,2
COC(=O)c1ccc(Oc2nc(C)cc(Oc3ccccc3)n2)cc1,-12,.,-2,i,i,3
COc1ccc(Nc2ccc3c(c2)=NC2(CCCCC2)[N+]=3[O-])cc1,-12,-2.4,5,i,+,24
COc1ccccc1/C=C/C(=O)c1ccccc1,-3,-0.29,3,i,.,.
COC(=O)c1cn(CCOc2ccccc2OC)c2ccccc12,-7,.,.,i,i,3
O=C(CSc1nnc(CCc2nc3ccccc3[nH]2)n1-c1ccccc1)NCc1ccco1,-7,0.65,-5,i,+,3
Cc1ccc(OCCCN2C(=O)C(=O)c3cccc(C)c32)cc1,-15,-0.87,-2,i,i,2
Cn1cccc1/C=C1\SC(=Nc2ccc(O)cc2)NC1=O,-18,-0.24,83*,i,.,.
O=C(O)C1=C[C@@H](c2ccc(C(F)(F)F)cc2)C[C@@H](OCCCCO)O1,.,.,.,i,.,.
Cc1nc(NC(=O)c2ccccc2)sc1Cc1ccc2c(c1)OCO2,-21,-0.4,.,i,i,11*
CCOC(=O)c1c(C)[nH]c(C(=O)OCC(=O)Nc2cc(C)ccc2OC)c1C,-21,-0.91,-1,.,+,4
SMILES,Furin inhibitor,Ins promoter up,bCat nuc transl,HSV replic up,Autophagy mod,MT stabilizer
c1ccc2c(CCNc3ncnc4nc[nH]c34)c[nH]c2c1,-25,.,13,i,i,17*
Cc1nn(Cc2ccc(Br)cc2)c(C)c1NC(=O)c1nn(C)cc1Cl,-15,1.5,2,i,i,4
Cc1nc(Sc2nnnn2C)c2c3c(sc2n1)CCC3,-21,-1.3,2,i,+,4
CC(=O)Nc1ccc(OS(=O)(=O)c2ccc(C(C)(C)C)cc2)cc1,-12,0.24,2,i,i,2
COc1ccccc1/C=C/C1(C(=O)NC2CCCC2)CC(=O)N1c1ccc(F)cc1 (centres undefined),-10,.,0,i,i,20*
S=C(Nc1ccc(Cl)c(Cl)c1)NC1CCN(Cc2ccccc2)CC1,-12,?,-1,i,+,2
CN(c1ccccc1C(=O)N1CCN(c2cccc(Cl)c2)CC1)S(C)(=O)=O,-20,-0.14,.,i,i,5
CCOC(=O)c1sc2cc([N+](=O)[O-])cc(SCC(=O)OC)c2c1N,-2,0.65,0,i,i,2
COc1ccc2[nH]cc(CC(=O)O)c2c1,9,0.61,1,i,i,2
Cc1cc(S(=O)(=O)NC2CCCCC2)c(C)s1,-15,3.5*,1,i,i,3
N#C/C(=C\C1=C(N2CCOCC2)C(=C\c2ccc(Cl)cc2)/CC1)C(=O)Nc1ccccc1F,-15,3.3*,39,i,+,17
COc1ccc(-c2ccc(SCC(=O)c3cccs3)nn2)cc1,-29,0.64,0,i,i,6
Nc1nnc(-c2cc3ccccc3oc2=O)s1,-15,1.2,0,i,i,3
Cc1ccc(C(=O)N2CCN(c3ccccc3)CC2)cc1C,-5,0.98,2,i,i,4
CCOC(=O)c1ccc(-n2ccnc2)c(NC(=O)c2ccc(Cl)cc2)c1,-2,0.44,.,i,i,3
CC(C)(C)C(=O)Cn1ncc(Cl)c(Cl)c1=O,-13,?,5,i,+,3
NC(=O)c1cc2ccc(O)cc2oc1=NCc1ccccc1,-66,7*,0,i,i,4
CC(=O)O[C@@]12CO[C@@H]1C[C@H](O)[C@@]1(C)C(=O)[C@H](O)C3=C(C)[C@@H](OC(=O)[C@H](O)[C@@H](NC(=O)OC(C)(C)C)c4ccccc4)C[C@](O)([C@@H](OC(=O)c4ccccc4)[C@H]21)C3(C)C,.,-0.38,77*,i,.,.
CC(=O)n1cc(Nc2ccccc2C(=O)O)c2ccccc21,-30,0.04,-4,i,i,2
